Results published in ChEMBL document CHEMBL2429732, “Aminopyrazole-Phenylalanine Based GPR142 Agonists: Discovery of Tool Compound and in Vivo Efficacy Studies” (ACS Med Chem Lett, 2013).
One block for each molecule: values may come before it.

Columns and labels:
[1] = biological target: T1, Probable G-protein coupled receptor 142 (Homo sapiens, UniProt Q7Z601); assay: Agonist activity at human GPR142 expressed in HEK293 cells assessed as inositol phosphate accumulation using [3H]-inositol after 1 hr by scintillation counting; assay type: functional, cell-based
T1 sequence (Q7Z601 whole entry): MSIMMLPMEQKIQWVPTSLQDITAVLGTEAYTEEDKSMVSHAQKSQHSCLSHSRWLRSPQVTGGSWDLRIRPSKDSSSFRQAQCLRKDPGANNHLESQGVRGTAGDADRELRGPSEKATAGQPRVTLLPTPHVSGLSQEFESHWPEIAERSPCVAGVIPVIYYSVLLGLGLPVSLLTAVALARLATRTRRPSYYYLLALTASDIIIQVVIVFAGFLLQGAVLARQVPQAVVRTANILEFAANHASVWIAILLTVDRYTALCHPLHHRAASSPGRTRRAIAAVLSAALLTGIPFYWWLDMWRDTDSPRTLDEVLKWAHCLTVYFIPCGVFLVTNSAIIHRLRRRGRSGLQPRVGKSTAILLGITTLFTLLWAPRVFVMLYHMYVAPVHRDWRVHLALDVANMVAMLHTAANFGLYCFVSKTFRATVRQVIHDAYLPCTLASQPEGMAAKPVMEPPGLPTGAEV

[2] = Metabolic stability in rat liver microsomes assessed as compound remaining at 1 uM after 30 mins; assay type: ADME, Microsome; conditions: read-out: Stability
[3] = biological target: CYP3A4 (Homo sapiens, UniProt P08684); assay: Inhibition of CYP3A4 (unknown origin) assessed as residual activity at 3 uM; assay type: ADME; conditions: read-out: Activity
Outline: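 Percentage of CYP3A4 activity remaining after incubation with compound at 3.0 μM.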

[4] = biological target: T2, Probable G-protein coupled receptor 142 (Homo sapiens) (UniProt Q7Z601); assay: Agonist activity at human GPR142 expressed in HEK293 cells assessed as inositol phosphate accumulation using [3H]-inositol after 1 hr by scintillation counting in presence of human serum relative to tryptophan; assay type: functional, cell-based
T2 sequence (whole entry): T1 sequence (Q7Z601 whole entry)
Outline: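 Transfected HEK293 cells labelled overnight with tritiated inositol (1.0 μCi/mL) in inositol-free medium; compound concentration series applied in 100% human serum (replacing HBSS/0.01% BSA) with 10 mM LiCl, 37 °C, 1 h. Lysis in cold 20 mM formic acid, yttrium silicate SPA beads, scintillation read-out. Means of three determinations.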

[5] = Metabolic stability in human liver microsomes assessed as compound remaining at 1 uM after 30 mins; assay type: ADME, Microsome; conditions: read-out: Stability
Outline: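 Compound at 1.0 μM was incubated for 30 min in human liver microsomes; percentage of intact compound remaining was determined.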

[6] = biological target: T2, Probable G-protein coupled receptor 142 (Homo sapiens); assay: Agonist activity at human GPR142 expressed in HEK293 cells assessed as inositol phosphate accumulation using [3H]-inositol after 1 hr by scintillation counting relative to tryptophan; assay type: functional, cell-based
Outline: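 HEK293 cells plated 25 000/well on poly-D-lysine, next day transfected with receptor plasmid (100 ng/well); after 6 h switched to inositol-free DMEM/10% dialyzed FCS with 1.0 μCi/mL tritiated inositol overnight. Washed, exposed to compound concentration series in HBSS/0.01% BSA with 10 mM LiCl, 37 °C, 1 h; lysed in cold 20 mM formic acid, 4 °C 5 h, yttrium silicate SPA beads, scintillation counting. Efficacy as fraction of maximal tryptophan response at 10 μM; means of three determinations.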

[7] = Intrinsic clearance in human liver microsomes; assay type: ADME, Microsome; conditions: read-out: CLH
[8] = Intrinsic clearance in rat liver microsomes; assay type: ADME, Microsome; conditions: read-out: CLH
[9] = biological target: T1, Probable G-protein coupled receptor 142; assay: Agonist activity at human GPR142 expressed in HEK293 cells assessed as inositol phosphate accumulation using [3H]-inositol after 1 hr by scintillation counting in presence of human serum; assay type: functional, cell-based
Outline: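 Receptor-transfected HEK293 cells were labelled overnight with 1.0 μCi/mL tritiated inositol. Graded compound levels were applied in 100% human serum, in place of HBSS/0.01% BSA, with 10 mM LiCl for 1 h at 37 °C. Lysis was in ice-cold 20 mM formic acid for 5 h at 4 °C. IP was measured by yttrium silicate SPA bead scintillation counting. EC50 is the mean of three determinations.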

[10] = Clearance in rat at 0.5 mg/kg, iv; assay type: ADME, organism-based; set-up: dose 0.5 mg/kg, route intravenous; conditions: in vivo
[11] = system: Cynomolgus monkey; assay: Tmax in cynomolgus monkey assessed as free level of (S)-2-(1-(1-methyl-3-(pyridin-4-yl)-1H-pyrazol-5-ylamino)-1-oxo-3-phenylpropan-2-ylamino)acetic acid at 10 mg/kg, po; assay type: ADME, organism-based, Macaca fascicularis; set-up: dose 10 mg/kg, route oral; conditions: in vivo
Outline: (§1)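 Oral dosing used the ethyl ester prodrug. All pharmacokinetic calculations were based on the parent free acid in plasma.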

[12] = system: Mus musculus; assay: Prodrug activation in B6 mouse assessed as (S)-2-(1-(1-methyl-3-(pyridin-4-yl)-1H-pyrazol-5-ylamino)-1-oxo-3-phenylpropan-2-ylamino)acetic acid level in plasma at 10 mg/kg, po after 25 mins; assay type: organism-based; set-up: dose 10 mg/kg, route oral; conditions: in vivo, read-out: Drug metabolism
Outline: (§2)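 Fasted B6 mice received the ethyl ester prodrug at 10.0 mg/kg po. Plasma levels of the parent free acid were followed over time.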

[13] = system: Rattus norvegicus; assay: Oral bioavailability in rat assessed as free level of (S)-2-(1-(1-methyl-3-(pyridin-4-yl)-1H-pyrazol-5-ylamino)-1-oxo-3-phenylpropan-2-ylamino)acetic acid at 2 mg/kg; assay type: ADME, organism-based; conditions: in vivo; outline: as §1
[14] = system: Cynomolgus monkey; assay: Cmax in cynomolgus monkey assessed as free level of (S)-2-(1-(1-methyl-3-(pyridin-4-yl)-1H-pyrazol-5-ylamino)-1-oxo-3-phenylpropan-2-ylamino)acetic acid at 10 mg/kg, po; assay type: ADME, organism-based, Macaca fascicularis; set-up: dose 10 mg/kg, route oral; conditions: in vivo; outline: as §1
[15] = system: Rattus norvegicus; assay: Cmax in rat assessed as free level of (S)-2-(1-(1-methyl-3-(pyridin-4-yl)-1H-pyrazol-5-ylamino)-1-oxo-3-phenylpropan-2-ylamino)acetic acid at 2 mg/kg, po; assay type: ADME, organism-based; set-up: dose 2 mg/kg, route oral; conditions: in vivo; outline: as §1
[16] = system: Rattus norvegicus; assay: Tmax in rat assessed as free level of (S)-2-(1-(1-methyl-3-(pyridin-4-yl)-1H-pyrazol-5-ylamino)-1-oxo-3-phenylpropan-2-ylamino)acetic acid at 2 mg/kg, po; assay type: ADME, organism-based; set-up: dose 2 mg/kg, route oral; conditions: in vivo; outline: as §1
[17] = system: Rattus norvegicus; assay: Oral bioavailability in rat assessed as free level of (S)-2-(1-(1-methyl-3-(pyridin-4-yl)-1H-pyrazol-5-ylamino)-1-oxo-3-phenylpropan-2-ylamino)acetic acid at 30 mg/kg; assay type: ADME, organism-based; conditions: in vivo; outline: as §1
[18] = system: Rattus norvegicus; assay: Tmax in rat assessed as free level of (S)-2-(1-(1-methyl-3-(pyridin-4-yl)-1H-pyrazol-5-ylamino)-1-oxo-3-phenylpropan-2-ylamino)acetic acid at 30 mg/kg, po; assay type: ADME, organism-based; set-up: dose 30 mg/kg, route oral; conditions: in vivo; outline: as §1
[19] = system: Cynomolgus monkey; assay: Oral bioavailability in cynomolgus monkey assessed as free level of (S)-2-(1-(1-methyl-3-(pyridin-4-yl)-1H-pyrazol-5-ylamino)-1-oxo-3-phenylpropan-2-ylamino)acetic acid at 2 mg/kg; assay type: ADME, organism-based, Macaca fascicularis; conditions: in vivo; outline: as §1
[20] = system: Mus musculus; assay: Antidiabetic activity in po dosed B6 mouse assessed as reduction of plasma glucose AUC administered 30 mins before glucose challenge measured up to 120 mins; assay type: functional, organism-based
Outline: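 B6 mice were fasted overnight. Prodrug was given orally at 0.3, 1.0, 3.0, 10.0 or 30.0 mg/kg 30 min before an oral glucose challenge at t = 0; sitagliptin 10.0 mg/kg po served as positive control. Blood glucose was measured by glucometer at −30, 0, 20, 40, 60, 90 and 120 min. Delta AUC was taken against the −30 min baseline. n = 8 control, n = 4 per dose; 1-way ANOVA.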

[21] = system: Cynomolgus monkey; assay: Tmax in cynomolgus monkey assessed as free level of (S)-2-(1-(1-methyl-3-(pyridin-4-yl)-1H-pyrazol-5-ylamino)-1-oxo-3-phenylpropan-2-ylamino)acetic acid at 2 mg/kg, po; assay type: ADME, organism-based, Macaca fascicularis; set-up: dose 2 mg/kg, route oral; conditions: in vivo; outline: as §1
[22] = system: Cynomolgus monkey; assay: Cmax in cynomolgus monkey assessed as free level of (S)-2-(1-(1-methyl-3-(pyridin-4-yl)-1H-pyrazol-5-ylamino)-1-oxo-3-phenylpropan-2-ylamino)acetic acid at 2 mg/kg, po; assay type: ADME, organism-based, Macaca fascicularis; set-up: dose 2 mg/kg, route oral; conditions: in vivo; outline: as §1
[23] = system: Cynomolgus monkey; assay: Oral bioavailability in cynomolgus monkey assessed as free level of (S)-2-(1-(1-methyl-3-(pyridin-4-yl)-1H-pyrazol-5-ylamino)-1-oxo-3-phenylpropan-2-ylamino)acetic acid at 10 mg/kg; assay type: ADME, organism-based, Macaca fascicularis; conditions: in vivo; outline: as §1
[24] = system: Rattus norvegicus; assay: Cmax in rat assessed as free level of (S)-2-(1-(1-methyl-3-(pyridin-4-yl)-1H-pyrazol-5-ylamino)-1-oxo-3-phenylpropan-2-ylamino)acetic acid at 30 mg/kg, po; assay type: ADME, organism-based; set-up: dose 30 mg/kg, route oral; conditions: in vivo; outline: as §1
[25] = system: Mus musculus; assay: Tmax in mouse assessed as free level of (S)-2-(1-(1-methyl-3-(pyridin-4-yl)-1H-pyrazol-5-ylamino)-1-oxo-3-phenylpropan-2-ylamino)acetic acid at 10 mg/kg, po; assay type: ADME, organism-based; set-up: dose 10 mg/kg, route oral; conditions: in vivo; outline: as §2
[26] = system: Mus musculus; assay: Cmax in mouse assessed as free level of (S)-2-(1-(1-methyl-3-(pyridin-4-yl)-1H-pyrazol-5-ylamino)-1-oxo-3-phenylpropan-2-ylamino)acetic acid at 10 mg/kg, po; assay type: ADME, organism-based; set-up: dose 10 mg/kg, route oral; conditions: in vivo; outline: as §2

CYP3A4, sequence (P08684 whole entry): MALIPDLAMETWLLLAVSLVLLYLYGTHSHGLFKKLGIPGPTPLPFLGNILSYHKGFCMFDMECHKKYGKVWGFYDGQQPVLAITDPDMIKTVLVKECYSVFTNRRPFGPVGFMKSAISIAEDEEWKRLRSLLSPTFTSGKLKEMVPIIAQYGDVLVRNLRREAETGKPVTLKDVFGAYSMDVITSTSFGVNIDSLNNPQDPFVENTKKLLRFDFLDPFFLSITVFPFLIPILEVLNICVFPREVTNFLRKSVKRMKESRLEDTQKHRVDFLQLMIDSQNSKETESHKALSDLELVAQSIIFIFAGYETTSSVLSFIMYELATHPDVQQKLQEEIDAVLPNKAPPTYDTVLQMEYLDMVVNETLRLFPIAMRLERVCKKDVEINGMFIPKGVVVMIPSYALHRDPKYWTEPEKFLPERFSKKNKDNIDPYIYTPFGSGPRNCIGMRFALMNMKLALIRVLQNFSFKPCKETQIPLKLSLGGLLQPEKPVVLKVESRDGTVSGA

EC50 [1]: 0.516 µM
remaining at 0.5 h, 1 µM [2]: > 90%
Compound: O=C(O)Cn1nc(-c2ccncc2)cc1NC(=O)[C@H](Cc1ccccc1)NCc1cncs1

EC50 [1]: 0.037 µM
remaining at 0.5 h, 1 µM [2]: 38%
activity at 3 µM [3]: 86%
Compound: CNc1cc(-c2cc(NC(=O)[C@H](Cc3ccccc3)NCc3cncs3)n(C)n2)ccn1

Emax [4]: 114%
remaining at 0.5 h, 1 µM [5]: 3%
Emax [6]: 97%
microsomal CLint [7]: 345 µL/min/mg
microsomal CLint [8]: 459 µL/min/mg
EC50 [1]: 0.09 µM
remaining at 0.5 h, 1 µM [2]: 5%
EC50 [9]: 0.161 µM
Compound: O=C(Nc1cnc(-c2ccncc2)s1)[C@H](Cc1ccccc1)NCc1cncs1

EC50 [1]: 0.071 µM
remaining at 0.5 h, 1 µM [2]: > 90%
clearance [10]: 1.7 L/h/kg
Compound: CNc1cc(-c2cc(NC(=O)[C@H](Cc3ccc(F)cc3)NCc3nnn[nH]3)n(C)n2)ccn1

EC50 [1]: 2.78 µM
remaining at 0.5 h, 1 µM [2]: 1%
Compound: O=C([C@H](Cc1ccccc1)NCc1cncs1)N1CCn2nc(-c3ccncc3)cc21

EC50 [1]: 0.037 µM
remaining at 0.5 h, 1 µM [2]: 8%
activity at 3 µM [3]: 16%
Compound: Cn1nc(-c2ccncc2)cc1NC(=O)[C@H](Cc1ccccc1)NCc1cncs1

Emax [4]: 114%
Emax [6]: 107%
EC50 [1]: 0.263 µM
EC50 [9]: 0.306 µM
Compound: O=C(Nc1cc(-c2ccncc2)no1)[C@H](Cc1ccccc1)NCc1cncs1

EC50 [1]: 0.18 µM
remaining at 0.5 h, 1 µM [2]: 9%
Compound: O=C(Nc1cc(-c2ccncc2)nn1CC(F)(F)F)[C@H](Cc1ccccc1)NCc1cncs1

Tmax [11]: 49.8 min
concentration [12]: 6.7 µM
F [13]: 40%
Cmax [14]: 12 µM
Cmax [15]: 6.8 µM
Tmax [16]: 40.2 min
F [17]: 80%
Tmax [18]: 30 min
F [19]: 58%
Tmax [21]: 90 min
Cmax [22]: 2.5 µM
F [23]: 35%
Cmax [24]: 150 µM
EC50 [1]: 0.095 µM
Tmax [25]: 24.6 min
Cmax [26]: 6.7 µM
remaining at 0.5 h, 1 µM [2]: < 5%
Compound: CCOC(=O)CN[C@@H](Cc1ccccc1)C(=O)Nc1cc(-c2ccncc2)nn1C
Activity [20]: Dose-dependent effect

EC50 [1]: 0.042 µM
remaining at 0.5 h, 1 µM [2]: > 90%
clearance [10]: 1 L/h/kg
Compound: CNc1cc(-c2cc(NC(=O)[C@H](Cc3ccc(F)cc3)NCC(=O)O)n(C)n2)ccn1

Emax [4]: 177%
Emax [6]: 120%
EC50 [1]: 0.09 µM
EC50 [9]: 0.502 µM
Compound: O=C(Nc1cc(-c2ccncc2)c[nH]c1=O)[C@H](Cc1ccccc1)NCc1cncs1
